The nature of data set [1]: Drug uptake in cytoplasm of human PANC1 at 3 uM after 4 hrs by Syto-14 fluorescent dye-based confocal microscopic method. It counts as ADME.
In data set [2] the test system is PANC-1. Description: Induction of apoptosis in human PANC1 cells assessed as activation of caspase-3/7 at 0.8 to 1.6 uM. It counts as functional, cell-based. Summed up:
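Caspase-3/7 activity in treated Panc-1 cells was read with a homogeneous fluorogenic caspase-3/7 kit per the manufacturer.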

The subject of data set [3] is PANC-1. Description: Downregulation of KRAS mRNA expression in human PANC1 cells at 1.6 uM after 6 to 24 hrs by qRT-PCR method relative to control. The format is functional. Summed up:
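Panc-1 cells were seeded at 18 × 10^3/well and treated the next day. Total RNA was extracted 6 and 24 h later. cDNA was made with oligo-dT plus random hexamers and M-MLV reverse transcriptase (1 h, 37 °C). Multiplex probe qPCR measured KRAS against HPRT and β2-microglobulin (50 cycles: 10 s 95 °C, 60 s 58 °C).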
Background: In qPCR the cycle at which signal appears reflects the starting amount.

Data set [4] relates to PANC-1. Description: Induction of apoptosis in human PANC1 cells at 1.6 uM after 72 hrs by annexin V/propidium iodide staining-based flow cytometric method (reference value: 1.2%). It counts as functional. The method in brief:
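Panc-1 cells were exposed to 1.6 μM compound for 72 h, stained with FITC-annexin V and propidium iodide, and apoptotic cells counted by flow cytometry.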
A general note: A flow cytometer gives signals particle by particle.

Data set [5] is filed under the species Homo sapiens. As to the kind of experiment: Stabilization of human KRAS 5'-UTR G-quadruplex RNA at 3'-end of CMV promoter transfected in human PANC1 cells assessed as inhibition of translation preincubated for 6 hrs followed by transfection measured after 48 hrs by dual-glo luciferase reporter gene assay. The format is cell-based. Summed up:
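Renilla reporter pRL-CMV-UTR carries the 192-nt KRAS 5′-UTR inserted downstream of the CMV promoter. Panc-1 cells were pretreated 6 h (0–1.6 μM), then cotransfected (10 ng) with 200 ng Firefly plasmid under a G4-mutated HRAS promoter. Dual-Glo was read after 48 h, expressed as Renilla/Firefly T/C × 100.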
A general note: In a reporter assay the amount or activity of a reporter protein is the signal.

A short description of data set [6]: Selectivity ratio of Kd for WC RNA hairpin (unknown origin) to Kd for human KRAS utr-1 G-quadruplex RNA.
Data set [7] can be described thus: Binding affinity to human KRAS utr-z G-quadruplex RNA by fluorescence titration method. Summed up:
(§1)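 KD was obtained from fluorescence titrations of ligand with G4 RNA in 50 mM Tris-HCl, pH 7.4, 100 mM KCl.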

For another data set, the system named is Cytomegalovirus. Description: Stabilization of CMV promoter lacking KRAS 5'-UTR G-quadruplex RNA transfected in human PANC1 cells assessed as inhibition of translation at 0.15 to 0.6 uM preincubated for 6 hrs followed by transfection measured after 48 hrs by dual-glo luciferase reporter gene assay. It counts as cell-based. The method in brief: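 Renilla reporter pRL-CMV lacks the KRAS 5′-UTR. Panc-1 cells were pretreated 6 h, then cotransfected (10 ng) with 200 ng Firefly plasmid under a G4-mutated HRAS promoter. Dual-Glo was read after 48 h, expressed as Renilla/Firefly T/C × 100 versus untreated cells.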

Data set [8] can be described thus: Binding affinity to WC RNA hairpin (unknown origin) by fluorescence titration method.
The species named for data set [9] is Homo sapiens. As to the kind of experiment: Stabilization of human KRAS utr-z G-quadruplex RNA assessed as change in melting temperature at 1 to 4 ligand to RNA ratio after 1 hr by UV-visible spectrophotometer. The method in brief: (§2)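 UV-melting curves of the G4 RNA were recorded at 260 and 296 nm in a 0.5 cm cuvette, in 50 mM Tris-HCl pH 7.4, 100 mM KCl. Ligand was tested at ligand/G4 ratio r = 1, 2 and 4. ΔTM is the TM increase over RNA alone.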

The nature of data set [10]: Selectivity ratio of Kd for WC RNA hairpin (unknown origin) to Kd for human KRAS utr-z G-quadruplex RNA.
The species named for data set [11] is Homo sapiens. As to the kind of experiment: Stabilization of human KRAS 5'-UTR G-quadruplex RNA in human PANC1 cells assessed as inhibition of translation by measuring levels of KRAS protein at 1.6 uM after 48 hrs by Western blot method relative to control. The format is cell-based. Details: scale not given: the % may be the effect or the level left. Summed up: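 Panc-1 lysates (15 μg protein) were run on 12% SDS-PAGE and transferred to nitrocellulose. Membranes were blocked with 5% BSA in PBS-0.05% Tween and probed overnight at 4 °C with rabbit polyclonal anti-KRAS (1:250) and mouse anti-actin. HRP-conjugated secondaries were applied for 1 h, with chemiluminescent detection.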

For data set [12], the species on record is Homo sapiens. Description: Stabilization of human KRAS utr-c G-quadruplex RNA assessed as change in melting temperature at 1 to 4 ligand to RNA ratio after 1 hr by UV-visible spectrophotometer. The method in brief:
as §2

The species entered for data set [13] is Homo sapiens. As to the kind of experiment: Stabilization of human KRAS utr-1 G-quadruplex RNA assessed as change in melting temperature at 4 ligand to RNA ratio after 1 hr in presence of 5 or 10 fold excess 21 mer RNA duplex by UV-visible spectrophotometer. Summed up: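 The utr-1 G4 RNA was UV-melted with ligand at ligand/G4 ratio r = 4, with a 5- or 10-fold excess of 21-mer RNA duplex added to test quadruplex-over-duplex competition.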

The nature of data set [14]: Binding affinity to human KRAS utr-4 G-quadruplex RNA by fluorescence titration method.
For data set [15], the species on record is Homo sapiens. As to the kind of experiment: Stabilization of human KRAS 5'-UTR G-quadruplex RNA transfected in human PANC1 cells assessed as inhibition of translation at 0.07 to 0.33 uM preincubated for 6 hrs followed by transfection measured after 48 hrs by dual-glo luciferase reporter gene assay. It counts as cell-based. Summed up: (§3)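 Panc-1 cells (20 × 10^3) were treated the next day for 6 h. They were then transfected with jet-PEI using 10 ng Renilla reporter under the KRAS promoter including the 5′-UTR, plus 200 ng Firefly plasmid under a G4-mutated HRAS promoter. Dual-Glo luminescence was read 48 h later. Renilla/Firefly is given as T/C × 100 against untreated cells.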

The nature of data set [16]: Binding affinity to human KRAS utr-1 G-quadruplex RNA by fluorescence titration method. Summed up: as §1
Data set [17] in a line: Selectivity ratio of Kd for WC RNA hairpin (unknown origin) to Kd for human KRAS utr-4 G-quadruplex RNA.
Data set [18] relates to PANC-1. Description: Inhibition of colony formation in human PANC1 cells at 0.25 to 0.5 uM after 18 days by methylene blue assay relative to control. It counts as functional. Summed up:
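Panc-1 cells were plated in 60 mm dishes with compound. After 18 days they were fixed and stained 10 min with 2.5% methylene blue in 50% ethanol. Colonies of more than 50 cells were counted.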

Data set [19] concerns PANC-1. Description: Inhibition of metabolic activity in human PANC1 cells after 72 hrs by resazurin assay. The following applies: PANC-1, 72 h. The format is functional, cell-based. The method in brief:
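Panc-1 cells were seeded at 10 × 10^3/well, treated after 1 day, incubated 72 h, then assayed with resazurin for metabolic activity. IC50 was reported.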

The species entered for data set [20] is Homo sapiens. As to the kind of experiment: Stabilization of human KRAS 5'-UTR G-quadruplex RNA transfected in human PANC1 cells assessed as inhibition of translation at 0.3 to 1.6 uM preincubated for 6 hrs followed by transfection measured after 48 hrs by dual-glo luciferase reporter gene assay. It counts as cell-based. The method in brief:
as §3

Data set [21] is described as follows: Drug uptake in human PANC1 cells at 3 uM after 4 hrs by flow cytometric method. The format is ADME, cell-based. The conditions noted are these: panc-1, 4 h. Summed up: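 Panc-1 cells were seeded at 5 × 10^4/well and exposed the next day to 3 μM compound for 4 h. Cells were trypsinized, resuspended in PBS and analysed at once by flow cytometry (488 nm excitation, FL3 680 nm, log scale), at least 10^4 cells per sample, gated on FSC/SSC.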

The species entered for data set [22] is Homo sapiens. As to the kind of experiment: Stabilization of human KRAS utr-1 G-quadruplex RNA assessed as change in melting temperature at 1 to 4 ligand to RNA ratio after 1 hr by UV-visible spectrophotometer. Summed up: as §2
The nature of data set [23]: Binding affinity to human KRAS promoter G-quadruplex DNA by fluorescence titration method.

The source made the active and inactive calls. The calls are words filed in the database; no cut-off is given here.

The text below walks through data of ChEMBL document CHEMBL4052820, “RNA G-Quadruplexes in Kirsten Ras (KRAS) Oncogene as Targets for Small Molecules Inhibiting Translation” (J Med Chem, 2017).

Regarding `N=C(N)NCCNc1c2c(c(NCCNC(=N)N)c3occc13)C(=O)c1ccccc1C2=O`, in data set [1], the Drug uptake entry is “Active”. Also, the outcome in the data set on PANC-1 [2] and in the data set with PANC-1 [3] was inactive.

One may read the Kd as the constant that tells how readily two partners part at equilibrium. Broadly, the ΔTm is the change in melting temperature against a reference sample. What is called IC50 is the point on the concentration scale where inhibition reaches its midpoint. In the case of `NCCNc1c2c(c(NCCN)c3occc13)C(=O)c1ccccc1C2=O`, the Activity in the data set on PANC-1 [4] was 32.5%; in the data set listed under Homo sapiens [11], below 10%; in the data set with PANC-1 [3], 50%. Further, the inhibition entry in the data set filed under Homo sapiens [5], in the data set filed under Homo sapiens [15] and in the data set listed under Homo sapiens [20] was “Dose-dependent effect” in each case. Also, the Drug uptake entry in [1] and in [21] was “Active” throughout. The Selectivity ratio in data set [6], in data set [10] and in data set [17] was 2 to 6 in each case. Besides, the Kd in data set [7] was found to be 251 nM; in data set [8], 514 nM; in data set [14], 96 nM; in [16] it was 75 nM; in data set [23], 626 nM. The inhibition result in the data set with Cytomegalovirus is “inactive”. For the same molecule, the ΔTm in the data set listed under Homo sapiens [9], in the data set listed under Homo sapiens [12] and in the data set listed under Homo sapiens [22] was below 32 °C each time. The result in the data set listed under Homo sapiens [13] and with PANC-1 [2] was Active. The “inhibition (INH)” value in the data set with PANC-1 [18] stood at 80%. The molecule also yielded an IC50 in the data set on PANC-1 [19] of 260 nM.

As to `NCCNc1c2c(c(NCCN)c3sccc13)C(=O)c1ccccc1C2=O`, the Activity in the data set with PANC-1 [4] is 20.6%; in the data set filed under Homo sapiens [11], below 10%. The Selectivity ratio in data set [6], in [10] and in [17] was 2 to 6 in each case. The Kd in data set [7] came to 294 nM; in data set [8] it was 482 nM; in [14] it was 83 nM; in data set [16], 91 nM; in data set [23], 278 nM. Besides, the ΔTm in the data set filed under Homo sapiens [9], in the data set listed under Homo sapiens [12] and in the data set filed under Homo sapiens [22] was below 20 °C each time. In the data set with PANC-1 [2], the result was Active. Moreover, the outcome with PANC-1 [3] was inactive. The molecule further displayed a half-maximal inhibitory concentration (IC50) with PANC-1 [19] of 900 nM. In addition, the inhibition entry in the data set filed under Homo sapiens [20] is “Dose-dependent effect”. Besides, the Drug uptake entry in [21] is “Active”.

As for `N=C(N)NCCNc1c2c(c(NCCNC(=N)N)c3sccc13)C(=O)c1ccccc1C2=O`, the result with PANC-1 [2] and with PANC-1 [3] was inactive.
